Screening results: PubChem BioAssay, several laboratories
This excerpt belongs to a sample that is enriched for hits.
E coli WT exp: growth inhibitors of wild-type E. coli, primary screen, strain BW25113, expanded library, OD600 | OD600 absorbance | growth inhibition, % at 100 µM | 98,000 compounds, 0.15% hits | AID 710, 2007;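 active = growth inhibition above about 50% at one test dose, limit read from the data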;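 also: growth measured after 20 h incubation at 37 °C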
Ecoli tolC: growth inhibitors of E. coli tolC mutant, primary screen, strain BW25113 ΔtolC::kan, 384-well; OD615; growth inhibition, % at 10 µM (by protocol); 65,000 compounds, 2.2% hits;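 active = growth inhibition at or above a cutoff equal to the mean over every tested compound plus 3 SD, cut at about 60% in these data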;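 also: growth measured after 20 h incubation at 37 °C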
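Signal: optical density read at 615 nm; Assay system: E. coli ΔtolC::kan strain BW25113; Times: 20 h incubation with compound, 37 °C; Dosing: 10 µM final, single dose.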
AP complement: alternative complement pathway inhibitors, primary screen, biochemical, ELISA, human serum, orthogonally pooled compounds | LPS-coated ELISA, C3 deposition; tested in compound mixtures | inhibition, % at 5 µM | 62,000 compounds, 0.08% hits;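 active = inhibition above 30% in each of the two pooled mixtures holding the compound, so the lower value exceeds 30%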;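 also: 0% = serum in Mg-EGTA without compound and 100% = EDTA serum blank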
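Test system: human serum alternative complement pathway, C3 deposition on LPS-coated wells; also added: Plate-bound LPS; doses: 5 µM per compound in ten-compound mixtures; schedule: 1 h at 37 °C; detection: Anti-C3 ELISA, OD 450 nm; evaluation: percent inhibition of C3 deposition onto LPS; repeats: two pool placements per compound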
E coli RNAP: E. coli RNAP inhibitors, biochemical; E. coli RNA polymerase, fluorescence transcription assay; AID 559, 2006; 62,000 compounds, 0.2% hits; inhibition, %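 (tested at 10 µM)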; DNA-directed RNA polymerase subunit beta (Escherichia coli (strain K12)), P0A8V2; in the data active = inhibition above about 20%;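 also: 0% = enzyme without compound and 100% = no enzyme blank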
MMP13 inh: human MMP13 inhibitors, primary screen, biochemical, FRET peptide cleavage; 65,000 compounds, 0.07% hits; MMP-13 fTHP FRET cleavage, Mca fluorescence; Collagenase 3 (Homo sapiens), P45452; inhibition, % at 4 µM;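 active = inhibition above the mean of compound-free control plate wells plus 3 SD, cut at about 14% in these data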;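 also: 0% = DMSO wells and 100% = wells with reference MMP-13 inhibitor after basal subtraction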
HePTP inh: inhibitors of human HePTP phosphatase, primary screen, biochemical, absorbance, leukemia target | inhibition, % at 20 µM | 110,000 compounds, 0.64% hits | Tyrosine-protein phosphatase non-receptor type 7 (Homo sapiens), P35236 | recombinant HePTP phosphatase activity, OD absorbance; in the data active = inhibition above about 50%;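 also: plate controls were vehicle for no effect and reference inhibitor for full effect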
* hit, by the source's call; nt = no result shown.

SMILES	E coli WT exp	Ecoli tolC	AP complement	E coli RNAP	MMP13 inh	HePTP inh
Cc1nc(N2CCN(c3ccccc3)CC2)nc2c1C(=O)CCC2	-1	91*	19	10	-3	5
CC(C)(O)P(=O)(c1ccccc1)c1ccccc1	nt	nt	nt	nt	nt	7
Cc1cccc2sc(NC(=O)CNS(=O)(=O)c3ccc(Br)s3)nc12	-5	31	2	-13	5	-11
O=C(O)C1CC(O)CN1C(=O)Oc1ccccc1 (stereo unspecified)	nt	nt	nt	nt	nt	105*
CC(C)C(C(=O)NCc1ccco1)N(C(=O)CNS(=O)(=O)c1ccc(Cl)cc1)C1CCCC1 (stereo unspecified)	2	73*	12	8	2	6
Cc1cc(-c2nnc3n2N=C(c2ccc(-c4ccccc4)cc2)CS3)n[nH]1	-4	92*	15	7	-1	nt
O=C(Nc1ccc(-c2nnc(-c3ccccc3)o2)cc1)c1ccc(Cl)cc1	nt	nt	nt	nt	nt	8
O=C(Nc1ccccc1C(=O)NCCCn1ccnc1)c1ccccc1	4	10	-8	21*	6	15
COc1cccc(-c2cc(C(=O)N3CCCCC3C)no2)c1 (stereo unspecified)	4	2	16	2	-6	5
FC(F)(F)c1cc(-c2ccccc2)nc(NCC2CCCO2)n1 (stereo unspecified)	14	22	3	4	-2	6
Cc1ccc(-c2noc(CCC(=O)N3CCN(c4cccc(C(F)(F)F)c4)CC3)n2)cc1	-1	64*	-3	6	0	2
CN1C(=O)/C(=C/c2ccc(-c3ccc(C(=O)O)cc3)o2)SC1=S	nt	nt	nt	nt	nt	20
CCN=C1SC(CC(=O)Nc2ccccc2C#N)C(=O)N1CC (stereo unspecified)	nt	nt	nt	nt	nt	3
COc1ccc(C2CC(c3ccccc3)n3nc(NC(=O)c4cccs4)nc3N2)cc1 (stereo unspecified)	-2	65*	15	3	-28	6
CCn1cc(C(=O)NCc2cccc(F)c2)c(=O)c2cc(F)c(N3CCN(C(=O)c4ccco4)CC3)cc21	91*	nt	nt	nt	nt	nt
O=C(O)CCCN1C(=O)/C(=C/c2cn(-c3ccccc3)nc2-c2cccc([N+](=O)[O-])c2)SC1=S	nt	nt	nt	nt	nt	104*
CSCC[C@H](NC(=O)OC(C)(C)C)c1nnc(SCc2cccc(F)c2)o1	-6	29	-5	7	7	-1
CC1CN(S(=O)(=O)c2ccc(C(=O)Nc3nnc(-c4ccc5c(c4)CCCC5)o3)cc2)CC(C)O1 (stereo unspecified)	4	97*	12	7	-2	-1
CCOc1ccc(-c2nc(C#N)c(N3CCCCCC3)o2)cc1	-14	68*	6	1	-161	3
CSc1ccc(S(=O)(=O)Nc2ccc(N3CCOCC3)c(Cl)c2)cc1	-4	100*	-3	11	-1	1
O=S(=O)(Nc1nc2ccccc2nc1NCc1ccco1)c1ccc(Cl)cc1	-5	96*	2	8	-4	7
c1ccc(-c2nnc(N3CCN(c4ccccn4)CC3)c3ccccc23)cc1	0	28	2	-9	8	9
O=C(CN(C(=O)CNC(=O)c1ccco1)c1ccc(Cl)c(Cl)c1)NC1CCCCC1	9	72*	1	4	0	-3
C=CCN(CC=C)S(=O)(=O)c1ccc2nc(NC(=O)C(C)C)sc2c1	5	100*	16	4	0	5
CCOC(=O)c1cc2c(ccn2C)n1Cc1ccccc1C	-10	69*	9	8	3	1
SMILES	E coli WT exp	Ecoli tolC	AP complement	E coli RNAP	MMP13 inh	HePTP inh
Cc1ccc2c(c1)c1ncnc(N3CCN(c4ccccc4)CC3)c1n2C	-8	64*	-4	4	-26	-5
CC(NC(=O)Nc1nnc(C(F)(F)F)s1)(C(F)(F)F)C(F)(F)F	71*	3	nt	nt	4	-3
O=[N+]([O-])c1cc(-c2ccn[nH]2)c(Cl)cc1Cl	nt	nt	nt	nt	nt	7
COC(=O)C1=C(C)NC2=C(C(=O)CC(c3cccs3)C2)C1c1cc(OC)c(OC)c(OC)c1 (stereo unspecified)	nt	nt	nt	nt	nt	-7
COc1ccc(OC)c(C(=O)COC(=O)c2cc(C)oc2C)c1	-4	61*	12	7	0	14
CC12CCC(C(=O)N(c3nc(-c4ccccc4)cs3)C1=O)C2(C)C (stereo unspecified)	nt	nt	nt	nt	nt	-5
CCc1ccccc1N(C)C(=O)CCc1nc(-c2ccc(C)cc2)no1	-14	100*	8	0	1	12
O=Cc1ccc2c3c(onc13)-c1ccccc1C2=O	nt	nt	nt	nt	nt	-8
Cc1cccc(C)c1NC(=O)c1c(C)nn(-c2ccccc2)c1Cl	0	nt	nt	nt	nt	nt
C/C(=N\N=C1\NC(=O)C(CC(=O)Nc2ccccc2[N+](=O)[O-])S1)c1ccc(Br)cc1 (stereo unspecified)	nt	nt	nt	nt	nt	6
Cc1cc(C)c2nc3s/c(=C\c4ccc(-c5ccc(Cl)c(C(=O)O)c5)o4)c(=O)n3c2c1	nt	nt	nt	nt	nt	90*
CCOc1ccc(C2C(C(=O)c3ccco3)=C(O)C(=O)N2Cc2cccnc2)cc1 (stereo unspecified)	-3	9	3	nt	-2	5
CCOC(=O)C1CCCN(c2nc3ccccc3nc2C(C#N)C(=O)OCC)C1 (stereo unspecified)	-3	53	-2	nt	14*	-7
COc1cc(NS(=O)(=O)c2ccc(NC(=O)COc3ccccc3Cl)cc2)nc(OC)n1	-8	71*	10	11	3	7
O=C(O)COc1ccc2c(=O)c(-c3ccc(Cl)cc3)coc2c1	nt	nt	nt	nt	nt	16
COc1ccccc1-n1c(=O)oc2ccc(Cl)cc2c1=O	46	100*	6	5	-6	7
Cc1c(NC(=O)c2ccc(-c3cccc([N+](=O)[O-])c3)o2)cccc1-c1nc2ccccc2s1	nt	nt	nt	nt	nt	7
O=C1NC(=O)/C(=C\c2ccncc2)S1	nt	nt	nt	nt	nt	-2
CCC(=O)Nc1ccc(NC(=O)c2ccc(OCC(C)C)cc2)cc1	nt	nt	nt	nt	nt	3
CC(C)(C)N(Cc1ccccc1)C(=O)CN1C(=O)/C(=C/c2ccccc2)SC1=S	nt	nt	nt	nt	nt	-2
COc1ccc(OC)c(S(=O)(=O)n2cnc3cc(C)c(C)cc32)c1	0	94*	5	2	2	7
COc1ccc(/C=N/OCC(=O)N=Nc2c(O)n(CN(C)C)c3ccc(Br)cc23)cc1	nt	nt	nt	nt	nt	104*
COc1cc(NC(=O)CN2C(=O)NC(C)(CCC(C)C)C2=O)cc(OC)c1 (stereo unspecified)	2	13	7	7	4	8
O=C(Nc1ccc2c(c1)OCCO2)c1ccccc1[N+](=O)[O-]	nt	nt	nt	nt	nt	10
CN(c1ccccc1)C(c1ccc(F)cc1)c1nnnn1C1CCCC1 (stereo unspecified)	-15	73*	23	4	3	12
CC1CCN(c2cc(N3CCN(C(=O)c4ccc(F)cc4F)CC3)c([N+](=O)[O-])cc2F)CC1	nt	nt	nt	nt	nt	7
Cc1cc(-c2ccccc2)nc2cc(C(=O)Nc3ccc(Cl)cc3)nn12	nt	nt	nt	nt	nt	8
O=C(Nc1nc2ccc3ccccc3c2s1)c1ccc(Cl)s1	nt	nt	nt	nt	nt	104*
Cc1ccc(N2C(=O)CC(NCc3cccnc3)C2=O)cc1 (stereo unspecified)	nt	nt	nt	nt	nt	-14
